Reference: ChEMBL document CHEMBL1140339, “Spiro and dispiro-1,2,4-trioxolanes as antimalarial peroxides: charting a workable structure-activity relationship using simple prototypes” (J Med Chem, 2005)
Converted amounts (≈) assume the structure as drawn.

How the values were obtained:
Mus musculus [1] = experiment: Survival of mice to 30-day postinfection with Plasmodium berghei upon 10 mg/kg peroral dose was determined; assay type: functional; conditions: route oral
Summary of the method: (§1)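 P. berghei-infected MORO mice, groups of three, treated 1 day postinfection with a single dose (100 or 10 mg/kg, po or sc) dissolved or suspended in 3% ethanol/7% Tween-80. Activity is percent reduction in parasitemia on day 3 postinfection versus untreated controls. Survival time is compared with an untreated control group. Individual measurements generally differed by less than 10%.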

Mus musculus [2] = experiment: Antimalarial activity (10 mg/kg, subcutaneously) given 1 day post infection of mice (Mus musculus) with Plasmodium berghei is its ability to reduce parasitemia on day 3 post infection; assay type: functional; summary of the method: as §1
Mus musculus [3] = experiment: Antimalarial activity (10 mg/kg, peroral) given 1 day post infection of mice (Mus musculus) with Plasmodium berghei is its ability to reduce parasitaemia on day 3 post infection; assay type: functional; summary of the method: as §1
Mus musculus [4] = experiment: Survival of mice to 30-day postinfection with Plasmodium berghei upon 10 mg/kg upon subcutaneous dose was determined; assay type: functional; summary of the method: as §1
Plasmodium falciparum [5] = experiment: In vitro inhibition of chloroquine-resistant Plasmodium falciparum K1; assay type: functional, organism-based
Plasmodium falciparum [6] = experiment: In vitro inhibition of chloroquine-sensitive Plasmodium falciparum NF54; assay type: functional, organism-based
Mus musculus [7] = experiment: Survival of mice to 30-day postinfection with Plasmodium berghei upon 100 mg/kg upon subcutaneous dose was determined; assay type: functional; summary of the method: as §1
Mus musculus [8] = experiment: Antimalarial activity (100 mg/kg, peroral) given 1 day post infection of mice (Mus musculus) with Plasmodium berghei is its ability to reduce parasitaemia on day 3 post infection; assay type: functional; summary of the method: as §1
Mus musculus [9] = experiment: Antimalarial activity (100 mg/kg, subcutaneously) given 1 day post infection of mice (Mus musculus) with Plasmodium berghei is its ability to reduce parasitemia on day 3 post infection; assay type: functional; summary of the method: as §1
Mus musculus [10] = experiment: Survival of mice to 30-day postinfection with Plasmodium berghei upon 100 mg/kg peroral dose was determined; assay type: functional; conditions: route oral; summary of the method: as §1
Mus musculus [11] = experiment: Survival of mice to 30-day postinfection with Plasmodium berghei upon 10 mg/kg upon peroral dose was determined; assay type: functional; conditions: route oral; summary of the method: as §1
Mus musculus [12] = experiment: Effective dose required to reduce the parasitemia in mice when compound administered with SSV after 3 day postinfection; assay type: functional
[13] = Volume distribution after intravenous administration of 10 mg/kg; conditions: rat, in vivo
[14] = Oral bioavailability (dose 50 mg/kg); conditions: rat, in vivo
[15] = Plasma clearance after intravenous administration of 10 mg/kg; conditions: rat
Mus musculus [16] = species: Mus musculus; experiment: Effective dose required to reduce the parasitemia in mice by suppressive test after 4 day postinfection; assay type: functional
Summary of the method: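 Peters 4-day suppressive test in P. berghei-infected mice with multiple daily oral doses. ED50/ED90 are given in (mg/kg)/day.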

[17] = Plasma half life period after intravenous administration ( 10 mg/kg ); conditions: rat
Mus musculus [18] = experiment: Effective dose required to reduce the parasitemia in mice when compound administered with Tween-80 after 3 day postinfection; assay type: functional

Structure (SMILES) | Survival (Mus musculus [1]) | Reduction (Mus musculus [2]) | Reduction (Mus musculus [3]) | Survival (Mus musculus [4]) | IC50 (Plasmodium falciparum [5]) | IC50 (Plasmodium falciparum [6]) | other results
O=S1(=O)CCC2(CC1)OOC1(O2)C2CC3CC(C2)CC1C3 (centres undefined) | 7 days | 97% | 77% | 7.3 days |  |  | 
CC(C)(C)C1CCC2(CC1)OOC1(O2)C2CC3CC(C2)CC1C3 (centres undefined) | 5 days | 0% | 0% | 5.3 days | 0.063 µg/mL (≈ 0.197 µM) | 0.084 µg/mL (≈ 0.262 µM) | 
OC1CCC2(CC1)OOC1(O2)C2CC3CC(C2)CC1C3 (centres undefined) | 6.7 days | 91% | 79% | 8.7 days |  |  | 
c1ccc(C2(c3ccccc3)CCC3(CC2)OOC2(O3)C3CC4CC(C3)CC2C4)cc1 (centres undefined) | 5.3 days | 0% | 0% | 5.7 days | 0.042 µg/mL (≈ 0.101 µM) | 0.06 µg/mL (≈ 0.144 µM) | 
C1CCC2(CC1)OCC1(O2)C2CC3CC(C2)CC1C3 (centres undefined) |  |  |  |  | > 1 µg/mL | > 1 µg/mL | Survival (Mus musculus [7]): 5.6 days; Reduction (Mus musculus [8]): 0%; Reduction (Mus musculus [9]): 0%; Survival (Mus musculus [10]): 5.8 days
CC1(C)CCC2(CC1)OOC1(O2)C2CC3CC(C2)CC1C3 (centres undefined) | 6.7 days |  | 80% | 11.7 days | 0.0023 µg/mL (≈ 0.00787 µM) | 0.0035 µg/mL (≈ 0.012 µM) | 
c1ccc(C2(c3ccccc3)OOC3(O2)C2CC4CC(C2)CC3C4)cc1 (centres undefined) | 6 days | 92% | 68% | 7 days | 0.0023 µg/mL (≈ 0.0066 µM) | 0.0026 µg/mL (≈ 0.00746 µM) | 
CC(C)(C)C1CCC2(CC1)OOC1(CCC(c3ccccc3)CC1)O2 (centres undefined) | 0 days |  |  |  | 0.077 µg/mL (≈ 0.224 µM) | 0.062 µg/mL (≈ 0.18 µM) | 
c1ccc(C2CCC3(CC2)OOC2(O3)C3CCCC2CCC3)cc1 (centres undefined) | 5 days | 0% | 0% | 5 days | > 0.1 µg/mL | > 0.1 µg/mL | 
C1CCC2(CC1)OOC1(O2)C2CC3CC(C2)CC1C3 (centres undefined) |  | >99.99% | 94% |  |  |  | Survival (Mus musculus [7]): 28 days; Reduction (Mus musculus [8]): >99.99%; Reduction (Mus musculus [9]): >99.99%; Survival (Mus musculus [10]): 14.3 days; Survival (Mus musculus [11]): 7.2 days
CO[C@H]1O[C@@H]2O[C@@]3(C)CC[C@H]4[C@H](C)CC[C@@H]([C@H]1C)[C@@]24OO3 |  | 99.78% | 98% |  |  |  | ED50 (Mus musculus [12]): 2.7 (mg/kg)/day; ED90 (Mus musculus [12]): 6.2 (mg/kg)/day; Survival (Mus musculus [7]): 14.7 days; Reduction (Mus musculus [8]): 99.95%; Vd [13]: 8 L/kg; bioavailability [14]: 1.4%; Reduction (Mus musculus [9]): >99.99%; clearance [15]: 114 mL/min/kg; ED50 (Mus musculus [16]): 3.1 (mg/kg)/day; Survival (Mus musculus [10]): 14.7 days; half-life [17]: 52 min; ED50 (Mus musculus [18]): 2 (mg/kg)/day; ED90 (Mus musculus [18]): 4.3 (mg/kg)/day
C[C@@H]1CC[C@H]2[C@@H](C)C(=O)O[C@@H]3O[C@@]4(C)CC[C@@H]1[C@]32OO4 [ARTEMISININ] |  |  |  |  | 0.0016 µg/mL (≈ 0.00567 µM) |  | Survival (Mus musculus [7]): 14 days; Reduction (Mus musculus [8]): 98%; Reduction (Mus musculus [9]): >99.99%
C[C@H]1[C@H](OC(=O)CCC(=O)O)O[C@@H]2O[C@@]3(C)CC[C@H]4[C@H](C)CC[C@@H]1[C@@]24OO3 [ARTESUNATE] | 6.8 days | 65% | 65% | 6.8 days |  |  | ED50 (Mus musculus [12]): 5.9 (mg/kg)/day; ED90 (Mus musculus [12]): 21 (mg/kg)/day; ED50 (Mus musculus [16]): 2.4 (mg/kg)/day; ED90 (Mus musculus [16]): 13 (mg/kg)/day; ED50 (Mus musculus [18]): 5 (mg/kg)/day; ED90 (Mus musculus [18]): 13 (mg/kg)/day
CCN(CC)CCCC(C)Nc1ccnc2cc(Cl)ccc12 (centres undefined) [CHLOROQUINE] |  |  |  |  |  |  | ED50 (Mus musculus [12]): 1.9 (mg/kg)/day; ED90 (Mus musculus [12]): 4.2 (mg/kg)/day
